Laboratory results: ChEMBL document CHEMBL4014306, “Pyrazolopyrimidines as Potent Stimulators for Transient Receptor Potential Canonical 3/6/7 Channels” (J Med Chem, 2017)
pEC50: −log10 of the molar value. Calls of active or inactive are those of the source. The calls are words filed in the database; no cut-off is given here.

Experiments:
Type in all cases: cell-based
[1] = target: T1, Short transient receptor potential channel 6 (Mus musculus, UniProt Q61143); experiment: Agonist activity at mouse TRPC6 expressed in HEK293 cells co-expressing Gq11-PLCbeta fused M5 receptor assessed as increase in intracellular calcium level measured for 2.5 mins by Fluo-8-AM dye-based fluorescence assay; settings: read-out: EC50
T1 sequence (Q61143 whole entry): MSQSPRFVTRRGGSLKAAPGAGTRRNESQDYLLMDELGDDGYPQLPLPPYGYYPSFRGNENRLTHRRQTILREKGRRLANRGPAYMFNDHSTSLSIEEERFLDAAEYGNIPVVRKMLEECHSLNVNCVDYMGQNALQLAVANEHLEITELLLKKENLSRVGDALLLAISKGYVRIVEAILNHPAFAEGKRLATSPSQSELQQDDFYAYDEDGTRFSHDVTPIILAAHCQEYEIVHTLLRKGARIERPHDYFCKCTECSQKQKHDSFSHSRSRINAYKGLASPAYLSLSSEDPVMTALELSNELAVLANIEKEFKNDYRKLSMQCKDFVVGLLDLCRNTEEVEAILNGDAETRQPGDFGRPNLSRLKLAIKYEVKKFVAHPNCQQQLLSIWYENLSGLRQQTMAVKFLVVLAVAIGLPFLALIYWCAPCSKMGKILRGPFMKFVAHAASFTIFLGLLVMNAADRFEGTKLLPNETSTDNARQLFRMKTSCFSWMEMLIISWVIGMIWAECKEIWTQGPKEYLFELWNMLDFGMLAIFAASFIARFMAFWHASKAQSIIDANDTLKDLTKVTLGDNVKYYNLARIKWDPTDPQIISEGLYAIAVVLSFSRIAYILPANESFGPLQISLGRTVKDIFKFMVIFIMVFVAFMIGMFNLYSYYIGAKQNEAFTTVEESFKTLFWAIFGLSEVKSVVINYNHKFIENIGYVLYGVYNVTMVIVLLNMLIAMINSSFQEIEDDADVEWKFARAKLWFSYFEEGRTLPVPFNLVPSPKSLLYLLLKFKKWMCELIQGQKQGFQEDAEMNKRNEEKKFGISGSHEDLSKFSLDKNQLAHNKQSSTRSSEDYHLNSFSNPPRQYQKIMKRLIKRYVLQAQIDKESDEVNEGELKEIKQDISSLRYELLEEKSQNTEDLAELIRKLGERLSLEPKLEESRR

[2] = target: Transient receptor potential cation channel subfamily M member 8 (Mus musculus) (UniProt Q8R4D5); experiment: Agonist activity at mouse TRPM8 expressed in HEK293 cells assessed as increase in intracellular calcium level at 33 uM measured for 2.5 mins by Fluo-8-AM dye based fluorescence assay
Chain of Transient receptor potential cation channel subfamily M member 8 (Mus musculus) (Q8R4D5 whole entry): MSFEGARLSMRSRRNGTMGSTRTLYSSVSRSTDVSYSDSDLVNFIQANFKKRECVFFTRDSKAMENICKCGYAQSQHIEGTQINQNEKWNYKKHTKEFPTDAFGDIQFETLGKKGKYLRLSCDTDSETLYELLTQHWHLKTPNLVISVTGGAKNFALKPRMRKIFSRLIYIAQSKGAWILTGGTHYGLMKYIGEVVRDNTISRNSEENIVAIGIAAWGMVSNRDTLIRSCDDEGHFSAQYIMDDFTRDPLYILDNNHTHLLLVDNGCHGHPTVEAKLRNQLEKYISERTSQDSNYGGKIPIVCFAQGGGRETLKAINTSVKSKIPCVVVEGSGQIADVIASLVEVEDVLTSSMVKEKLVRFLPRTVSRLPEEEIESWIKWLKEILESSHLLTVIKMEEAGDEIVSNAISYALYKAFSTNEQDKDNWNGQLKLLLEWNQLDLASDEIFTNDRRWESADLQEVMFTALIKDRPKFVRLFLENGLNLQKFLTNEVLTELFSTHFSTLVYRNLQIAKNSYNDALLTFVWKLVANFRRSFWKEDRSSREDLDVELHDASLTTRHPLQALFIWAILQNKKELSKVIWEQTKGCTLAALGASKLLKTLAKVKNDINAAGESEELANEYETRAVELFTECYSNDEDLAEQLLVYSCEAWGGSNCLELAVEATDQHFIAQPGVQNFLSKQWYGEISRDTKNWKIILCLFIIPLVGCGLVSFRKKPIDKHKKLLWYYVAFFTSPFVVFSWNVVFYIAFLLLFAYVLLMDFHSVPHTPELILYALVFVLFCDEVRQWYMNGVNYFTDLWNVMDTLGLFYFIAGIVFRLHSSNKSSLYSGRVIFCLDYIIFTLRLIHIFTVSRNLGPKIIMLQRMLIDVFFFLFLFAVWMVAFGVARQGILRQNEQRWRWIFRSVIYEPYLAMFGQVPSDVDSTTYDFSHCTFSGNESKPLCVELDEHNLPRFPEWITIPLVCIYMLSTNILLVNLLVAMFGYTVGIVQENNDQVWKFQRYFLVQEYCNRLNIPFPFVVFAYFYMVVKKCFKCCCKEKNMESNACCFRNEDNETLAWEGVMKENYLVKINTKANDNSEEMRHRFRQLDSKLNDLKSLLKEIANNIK

[3] = target: Transient receptor potential cation channel subfamily V member 4 (Homo sapiens) (UniProt Q9HBA0); experiment: Agonist activity at human TRPV4 expressed in HEK293 cells assessed as increase in intracellular calcium level at 33 uM measured for 2.5 mins by Fluo-8-AM dye based fluorescence assay
Chain of Transient receptor potential cation channel subfamily V member 4 (Homo sapiens) (Q9HBA0 whole entry): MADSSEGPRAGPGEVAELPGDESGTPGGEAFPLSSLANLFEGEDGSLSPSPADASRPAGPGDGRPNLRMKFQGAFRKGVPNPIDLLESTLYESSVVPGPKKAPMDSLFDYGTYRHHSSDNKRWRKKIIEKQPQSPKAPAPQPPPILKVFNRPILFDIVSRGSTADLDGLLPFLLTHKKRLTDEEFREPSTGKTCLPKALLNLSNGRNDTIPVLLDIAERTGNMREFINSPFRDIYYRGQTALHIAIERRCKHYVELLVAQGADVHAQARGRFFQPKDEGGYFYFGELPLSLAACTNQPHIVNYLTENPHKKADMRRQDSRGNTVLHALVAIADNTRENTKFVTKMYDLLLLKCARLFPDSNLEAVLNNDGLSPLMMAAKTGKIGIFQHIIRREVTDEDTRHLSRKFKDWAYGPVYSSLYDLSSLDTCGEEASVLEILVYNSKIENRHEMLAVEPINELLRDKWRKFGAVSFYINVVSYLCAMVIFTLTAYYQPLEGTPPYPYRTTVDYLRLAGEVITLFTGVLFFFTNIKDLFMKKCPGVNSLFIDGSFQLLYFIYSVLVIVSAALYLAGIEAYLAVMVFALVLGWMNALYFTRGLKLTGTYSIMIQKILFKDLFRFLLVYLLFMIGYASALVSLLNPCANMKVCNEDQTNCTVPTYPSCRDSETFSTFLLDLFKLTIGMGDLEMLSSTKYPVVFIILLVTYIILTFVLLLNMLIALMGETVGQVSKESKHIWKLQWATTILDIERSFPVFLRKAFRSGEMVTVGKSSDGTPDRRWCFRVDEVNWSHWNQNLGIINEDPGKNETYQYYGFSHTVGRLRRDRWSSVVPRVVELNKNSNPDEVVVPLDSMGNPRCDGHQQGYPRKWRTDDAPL

[4] = target: T2, Transient receptor potential cation channel subfamily M member 5 (Homo sapiens) (UniProt Q9NZQ8); experiment: Agonist activity at human TRPM5 expressed in HEK293 cells assessed as induction of membrane depolarization at 33 uM measured for 2.5 mins by FLIPR membrane potential dye-based fluorescence assay
T2 sequence (whole entry): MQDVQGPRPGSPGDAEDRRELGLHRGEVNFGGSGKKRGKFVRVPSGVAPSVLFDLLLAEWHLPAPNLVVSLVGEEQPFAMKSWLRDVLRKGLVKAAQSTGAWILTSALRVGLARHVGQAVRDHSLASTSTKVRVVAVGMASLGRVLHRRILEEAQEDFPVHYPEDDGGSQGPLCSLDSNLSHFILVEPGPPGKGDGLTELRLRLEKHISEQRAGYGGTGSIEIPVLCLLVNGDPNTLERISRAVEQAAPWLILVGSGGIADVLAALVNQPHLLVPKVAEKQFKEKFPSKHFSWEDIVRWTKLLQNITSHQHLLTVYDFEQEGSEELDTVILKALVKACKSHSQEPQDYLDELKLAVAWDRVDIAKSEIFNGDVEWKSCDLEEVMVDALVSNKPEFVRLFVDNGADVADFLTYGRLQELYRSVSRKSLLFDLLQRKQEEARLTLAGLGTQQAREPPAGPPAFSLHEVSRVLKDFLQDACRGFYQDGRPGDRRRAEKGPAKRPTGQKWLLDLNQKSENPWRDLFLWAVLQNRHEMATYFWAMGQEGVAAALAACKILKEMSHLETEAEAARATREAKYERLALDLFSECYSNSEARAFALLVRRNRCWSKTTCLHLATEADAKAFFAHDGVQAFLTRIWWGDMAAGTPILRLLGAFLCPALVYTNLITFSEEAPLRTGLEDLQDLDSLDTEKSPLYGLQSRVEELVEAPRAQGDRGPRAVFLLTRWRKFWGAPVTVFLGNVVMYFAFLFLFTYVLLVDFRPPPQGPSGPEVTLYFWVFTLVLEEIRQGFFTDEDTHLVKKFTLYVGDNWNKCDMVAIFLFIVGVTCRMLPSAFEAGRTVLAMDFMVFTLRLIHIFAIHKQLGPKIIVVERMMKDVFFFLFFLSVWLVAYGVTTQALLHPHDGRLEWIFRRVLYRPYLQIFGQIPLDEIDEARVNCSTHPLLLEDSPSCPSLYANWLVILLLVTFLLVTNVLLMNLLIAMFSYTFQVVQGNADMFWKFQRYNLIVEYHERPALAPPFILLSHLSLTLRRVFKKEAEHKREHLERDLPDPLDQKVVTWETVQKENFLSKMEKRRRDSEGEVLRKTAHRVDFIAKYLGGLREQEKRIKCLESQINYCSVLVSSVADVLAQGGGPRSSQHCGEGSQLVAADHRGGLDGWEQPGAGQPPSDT

[5] = target: T3, Short transient receptor potential channel 6 (Mus musculus) (UniProt Q61143); experiment: Antagonist activity at mouse TRPC6 expressed in HEK293 cells co-expressing Gq11-PLCbeta fused M5 receptor assessed as channel desensitization at 20 to 100 uM at +80 mV in presence of 0.1 mM Ca2+ by whole cell patch-clamp method
T3 sequence (whole entry): T1 sequence (Q61143 whole entry)
In short: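 Whole-cell clamp of TRPC6/M5 or TRPC7 HEK293 cells with 0.1 mM Ca2+ bath and 400 nM free Ca2+ pipette. Ramps +100 to −100 mV every 1 s. Increasing concentrations given consecutively by perfusion (TRPC6 highest 20–100 μM; TRPC7 up to 30 μM). Currents at positive and negative potentials followed for desensitization.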

Cc1nn2c(O)cc(C3CCN(C(=O)OCc4ccccc4)CC3)nc2c1-c1ccc(F)cc1 was tested, and the pEC50 [1] was 5.41, the Activity [2] was “inactive” and the Activity [3] was “inactive”. The Activity [4] was “inactive” and the Activity [5] was “inactive”.
CCOC(=O)N1CCC(c2cc(O)n3nc(C)c(-c4ccc(C(F)(F)F)cc4)c3n2)CC1 was tested, and the Activity [2] was “inactive”, the Activity [3] was “inactive” and the Activity [4] was “inactive”. The Activity [5] was “inactive”.
In the case of CCOC(=O)N1CCC(c2cc(O)n3nc(C)c(-c4ccc(F)cc4)c3n2)CC1, the pEC50 [1] was 5.33, the Activity [2] was “inactive” and the Activity [3] was “inactive”. The Activity [4] was “inactive” and the Activity [5] was “inactive”.
Cc1nn2c(O)cc(C3CCN(C(=O)OCc4ccccc4)CC3)nc2c1-c1ccc(Cl)cc1 was tested, and the pEC50 [1] was 5.11, the Activity [2] was “inactive” and the Activity [3] was “inactive”. For the same compound, the Activity [4] was “inactive” and the Activity [5] was “inactive”.
